Assay outcomes from PubChem.
Rows were chosen to be rich in hits. Some 1.3% of all compounds tested hit in one or more screens of this group.
hiPSC survival – hiPSC single-cell survival enhancement. survival enhancement, % at 20 µM. ATPlite luminescence; 100% = ROCK inhibitor wells, 0% = DMSO. actives 0.044% (n = 360,000); in the data active = survival enhancement above about 18%;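 also: cells exposed to compounds for 16 hours before the ATP read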
DAGLB inhibitor – diacylglycerol lipase beta (human) inhibition; inhibition, % at 5.17 µM; actives 0.059% (n = 340,000); Q8NCG7; HEK293T DAGLB membrane lysate, EnzChek fluorogenic substrate; AID 504411; in the data active = inhibition above about 34%;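 also: 0% = enzyme with vehicle and 100% = wells lacking enzyme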
Target sequence (Q8NCG7 whole entry, looked up): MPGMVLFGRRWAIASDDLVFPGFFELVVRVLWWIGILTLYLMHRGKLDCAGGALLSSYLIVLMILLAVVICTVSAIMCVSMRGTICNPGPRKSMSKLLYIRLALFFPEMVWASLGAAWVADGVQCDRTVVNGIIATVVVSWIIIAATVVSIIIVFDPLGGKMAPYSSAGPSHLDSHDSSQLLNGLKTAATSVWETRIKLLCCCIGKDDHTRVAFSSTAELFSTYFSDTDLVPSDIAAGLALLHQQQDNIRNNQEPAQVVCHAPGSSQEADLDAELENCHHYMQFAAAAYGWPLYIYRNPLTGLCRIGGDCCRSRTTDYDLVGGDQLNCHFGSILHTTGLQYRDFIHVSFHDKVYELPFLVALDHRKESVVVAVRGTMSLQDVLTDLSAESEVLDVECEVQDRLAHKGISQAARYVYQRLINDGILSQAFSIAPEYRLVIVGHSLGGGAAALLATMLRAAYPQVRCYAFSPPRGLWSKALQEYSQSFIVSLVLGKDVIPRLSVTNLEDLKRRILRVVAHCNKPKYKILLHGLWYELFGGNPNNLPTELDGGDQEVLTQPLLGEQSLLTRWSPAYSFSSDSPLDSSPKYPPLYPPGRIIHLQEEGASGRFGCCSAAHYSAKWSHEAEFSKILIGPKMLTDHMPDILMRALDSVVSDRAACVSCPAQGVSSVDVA
FAS TE block – FAS thioesterase (human) inhibition; AID 602261; recombinant FAS-TE, OMFH fluorogenic substrate, fluorescence endpoint; actives 0.67% (n = 360,000); inhibition, % at 15 µM; P49327;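 active = compounds whose normalised, plate-corrected inhibition of enzyme fluorescence in the single-dose primary screen is 50% or more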;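 also: 0% = DMSO with enzyme and 100% = substrate without enzyme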
MT1-MMP act inh – MT1-MMP (human) activation inhibition | P50281 | HT1080 RFP-PRO-GFP cells, GFP/RFP ratio fluorescence, overnight; percent of plate control window, DMSO zero | GFP/RFP ratio change, % at 20 µM | actives 0.061% (n = 360,000);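 active = GFP/RFP ratio change of at least 30% with cell ATP level not reduced by more than half and red fluorescence within 50% of control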
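Compound: 20 µM single dose, 1% DMSO / System: HT1080 RFP-PRO-GFP cells / Controls: DMSO and RFP-L50D-GFP cell wells / Read-out basis: GFP/RFP fluorescence ratio / Schedule: overnight compound exposure at 37 °C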
SKN-1 block – blocks SKN-1 activity in C. elegans; actives 0.49% (n = 360,000); C. elegans VP596 Pgst-4::GFP/RFP ratio, acrylamide-induced, 24 h; inhibition, % at 21.8 µM;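 active = interference check ratio from 0.5 to 1.5 plus GFP to RFP signal ratio inhibition reaching or exceeding a fixed threshold, cut at about 30% in these data, passing the limit was not always enough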
FAS-TE inh conf – FAS thioesterase (human) inhibition, confirmation | shares compounds with FAS TE block | recombinant FAS-TE, OMFH fluorogenic substrate, fluorescence | inhibition, % at 15 µM | actives 45% (n = 2,300);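 active = compounds inhibiting the enzyme by at least 50% at 15 µM in any one of the replicates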;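 also: 0% = enzyme with DMSO only and 100% = wells lacking enzyme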
An asterisk follows results filed as active.

COc1cccc(C(NC(C)=O)c2nc(-c3ccncc3)cs2)c1 (centres undefined) was read as hiPSC survival 2, FAS TE block 0 and SKN-1 block 7.
Screening CCOc1ccc(C(=O)c2cc([N+](=O)[O-])ccc2N2CCOCC2)cc1 returned hiPSC survival -3, DAGLB inhibitor 1, FAS TE block 47, MT1-MMP act inh 12 and SKN-1 block 12.
Screening CC1=C/C(=C(/c2ccc(O)c(C)c2)c2ccccc2S(=O)(=O)O)C=CC1=O returned hiPSC survival 0, DAGLB inhibitor 9, FAS TE block -1, MT1-MMP act inh 10 and SKN-1 block 16.
Screening Cn1c(=O)c2cc(NC(=S)NCc3ccccc3F)ccc2n1C returned hiPSC survival -3, FAS TE block -2, MT1-MMP act inh 5 and SKN-1 block 20.
For Cc1ccccc1COC(=O)CN1C(=O)NC2(CCCC2)C1=O the results were hiPSC survival 0, DAGLB inhibitor -1, FAS TE block -4, MT1-MMP act inh -1 and SKN-1 block 17.
Screening Cn1cccc1/C=C1\SC(=S)N(NC(=O)c2ccc(F)cc2)C1=O returned hiPSC survival 0, DAGLB inhibitor -4, FAS TE block -2, MT1-MMP act inh -1 and SKN-1 block 22.
For COc1ccc(C2=NOC(COc3ccc([N+](=O)[O-])cc3)C2)cc1 (centres undefined) the results were hiPSC survival 0, DAGLB inhibitor -7, FAS TE block 54*, MT1-MMP act inh 6, SKN-1 block -15 and FAS-TE inh conf 26.
For Cc1ccc(COC(=O)c2cc([N+](=O)[O-])ccc2N2CCOCC2)cc1 the results were hiPSC survival 0, DAGLB inhibitor -4, FAS TE block 54*, MT1-MMP act inh 7, SKN-1 block -7 and FAS-TE inh conf 52*.
Screening CCOC(=O)c1sc(N2C(=O)C(O)=C(C(=O)c3ccco3)C2c2ccc([N+](=O)[O-])cc2)nc1C (centres undefined) returned hiPSC survival 0, DAGLB inhibitor 21, FAS TE block 56*, MT1-MMP act inh 7, SKN-1 block 10 and FAS-TE inh conf 73*.
Screening O=[N+]([O-])c1ccc(CN2CC(N3CCC(Cc4ccccc4)CC3)CS2(=O)=O)cc1 (centres undefined) returned hiPSC survival -1, DAGLB inhibitor -2, FAS TE block 51*, MT1-MMP act inh 2, SKN-1 block 11 and FAS-TE inh conf 57*.
`Cc1ccc(S(=O)(=O)N2CCN(Cc3ccccc3)CC2)c(C)c1N(C)S(=O)(=O)c1ccccc1` gave hiPSC survival 1, DAGLB inhibitor -12, FAS TE block 52*, MT1-MMP act inh -5, SKN-1 block -16 and FAS-TE inh conf 13.
`COc1ccccc1N1CCN(C(=O)c2ccc(Cn3c(=S)[nH]c4cc5c(cc4c3=O)OCO5)cc2)CC1` gave hiPSC survival 1, DAGLB inhibitor 1, FAS TE block 53*, MT1-MMP act inh -6, SKN-1 block -3 and FAS-TE inh conf 2.
For O=C(C1=NN(c2ccccc2)C2C(=O)N(c3ccccc3Cl)C(=O)C12)c1ccccc1 (centres undefined) the results were hiPSC survival 1, DAGLB inhibitor -2, FAS TE block 52*, MT1-MMP act inh -132, SKN-1 block 12 and FAS-TE inh conf -17.
`CCC(C)c1ccc2oc(-c3ccc(NC(=O)Cn4cnc5c(=O)n(C)c(=O)n(C)c54)cc3)nc2c1` (centres undefined) gave hiPSC survival -1, DAGLB inhibitor 2, FAS TE block 73*, MT1-MMP act inh 6, SKN-1 block -6 and FAS-TE inh conf 6.
`Cc1ccc(S(=O)(=O)/C(C#N)=C/c2c(N3CCOCC3)nc3c(C)cccn3c2=O)cc1` gave hiPSC survival 0, FAS TE block 56*, MT1-MMP act inh -1, SKN-1 block 1 and FAS-TE inh conf 6.
CCOC(=O)[C@@H]1[C@H]2COc3ccc(Br)cc3[C@H]2N2C(=O)N(c3ccc(C)cc3)C(=O)[C@]12C was read as hiPSC survival 1, DAGLB inhibitor -11, FAS TE block 60*, MT1-MMP act inh 1, SKN-1 block -6 and FAS-TE inh conf 26.
Screening Nn1c(SCC(=O)Nc2ccccc2F)nnc1C1CCCCC1 returned hiPSC survival 2, DAGLB inhibitor 0, FAS TE block -4, MT1-MMP act inh 1 and SKN-1 block 9.
For Nc1ccc(C(=O)OCC(=O)N2c3ccccc3Sc3ccccc32)cc1[N+](=O)[O-] the results were hiPSC survival 0, DAGLB inhibitor 1, FAS TE block 66*, MT1-MMP act inh 0, SKN-1 block 12 and FAS-TE inh conf 24.
`O=C1c2ccc(Cl)cc2S(=O)(=O)c2cccc(C(=O)N3CCN(c4ncc(Br)cn4)CC3)c21` gave hiPSC survival -1, DAGLB inhibitor 5, FAS TE block 68*, MT1-MMP act inh 1, SKN-1 block 3 and FAS-TE inh conf 9.
Screening C[C@]12C(=O)N(c3ccc(C(F)(F)F)cc3)C(=O)N1[C@@H]1c3ccccc3OC[C@@H]1[C@H]2c1ccccc1 returned hiPSC survival 0, DAGLB inhibitor -24, FAS TE block 60*, MT1-MMP act inh 1, SKN-1 block 8 and FAS-TE inh conf 26.
For COc1ccc(CNC(=O)C2CCN(C(=O)N(C)C)CC2)c(OC)c1 the results were hiPSC survival 0, DAGLB inhibitor 3, FAS TE block -1, MT1-MMP act inh 6 and SKN-1 block 8.
For CC(=O)NC12CC3CC(C1)CC(C(=O)N1CCN(c4ncccn4)CC1)(C3)C2 the results were hiPSC survival 1, DAGLB inhibitor 1, FAS TE block -3, MT1-MMP act inh -2 and SKN-1 block -1.
O=[N+]([O-])c1cc(-c2csc(NCCc3nc4cc(C(F)(F)F)ccc4n3CCCO)n2)ccc1Cl was read as hiPSC survival -2, DAGLB inhibitor 4, FAS TE block 81*, MT1-MMP act inh 15, SKN-1 block -12 and FAS-TE inh conf 70*.
Screening CCc1nc2ccc(C(=O)NCCC(C)C)cn2c1N(CCN(C)C)CC1CC1 returned hiPSC survival -2, FAS TE block -8, MT1-MMP act inh -5 and SKN-1 block 17.
For Cc1c(C(=O)N(Cc2ccccc2)C2CCS(=O)(=O)C2)oc2ccccc12 (centres undefined) the results were hiPSC survival 2, DAGLB inhibitor -1, FAS TE block 15, MT1-MMP act inh -2 and SKN-1 block -1.
`Cn1ccc2c(N3CCCCCCC3)cc3c(c21)C1CCC3O1` (centres undefined) gave hiPSC survival 1, FAS TE block 11, MT1-MMP act inh 2 and SKN-1 block 9.
